Measurements published in ChEMBL document CHEMBL1149628, “Synthesis of novel lactam derivatives and their evaluation as ligands for the dopamine receptors, leading to a D(4)-selective ligand” (Bioorg Med Chem, 2007).
pKi: −log10 of the molar value. The source made the active and inactive calls. The rule behind the calls is not given here.

How the values were obtained:
D(1B) dopamine receptor [1] = biological target: T1, D(1B) dopamine receptor (Homo sapiens, UniProt P21918); test: Displacement of [3H]SCH 23390 from human Dopamine D5 receptor expressed in HEK293
Method in brief: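 Whole HEK293 cell suspension in 5 mM MgCl2/50 mM Tris-HCl pH 7.4, incubated with [3H]SCH 23390 for 1.5 h at 27 °C. Fluphenazine 100 µM defined non-specific binding. Separation by filtration over polyethyleneimine-treated filters, then scintillation counting. At least two independent experiments, each in triplicate; Ki from IC50 by Cheng-Prusoff.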

D(2) dopamine receptor [2] = biological target: T2, D(2) dopamine receptor (Homo sapiens, UniProt P14416); test: Displacement of [3H]Spiperone from human Dopamine receptor D2 isoform long expressed in HEK293 cells; assay type: cell-based
Method in brief: (§1)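 [3H]Spiperone competition on whole-cell suspensions (D2L in HEK293, D4.4 in CHO) in Tris-HCl 50 mM/MgCl2 5 mM pH 7.4, 1.5 h at 27 °C. Non-specific binding defined with 10 µM haloperidol. Filtration over PEI-treated filtermat, scintillation counting. At least two independent triplicate experiments; nonlinear fit IC50 converted to Ki by Cheng-Prusoff.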

[3] = Displacement of [3H]spiperone from human Dopamine D4.4 receptor expressed in CHO cells; assay type: cell-based; method in brief: as §1
[4] = Displacement of [3H]spiperone from human Dopamine D4.4 receptor expressed in CHO cells at 10 uM; assay type: cell-based
D(2) dopamine receptor [5] = biological target: T2, D(2) dopamine receptor; test: Antagonist activity at human Dopamine receptor D2 isoform long expressed in HEK293 cells assessed as change in quinpirole-induced intracellular calcium response; assay type: functional, cell-based
Method in brief: (§2)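 Intact HEK293 cells stably expressing the receptor, loaded with Oregon Green 488 BAPTA-1/AM plus Pluronic F-127 for 45 min at 37 °C, then suspended in Krebs-Hepes buffer pH 7.4. Fluorescence ex 485/em 520 nm read over 30 s. IC50 by four-parameter fit; Ki via modified Cheng-Prusoff.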

D(1B) dopamine receptor [6] = biological target: T1, D(1B) dopamine receptor; test: Displacement of [3H]SCH 23390 from human Dopamine D5 receptor expressed in HEK293 cells at 10 uM; assay type: cell-based
Method in brief: (§3)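 Whole HEK293 cells expressing hD5 or hD2L were suspended in 50 mM Tris-HCl, 5 mM MgCl2, pH 7.4, with [3H]SCH 23390 (D5) or [3H]spiperone (D2) and run in triplicate for 1.5 h at 27 °C. Samples were filtered on PEI-treated filtermats and counted by scintillation. Non-specific binding was set with fluphenazine 100 µM (D5) or haloperidol 10 µM (D2). The value is % change in bound radioactivity.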

D(1B) dopamine receptor [7] = biological target: T1, D(1B) dopamine receptor; test: Antagonist activity at human Dopamine D5 receptor in HEK293 cells assessed as change in SKF 38393-induced intracellular calcium response at 10 uM; assay type: functional, cell-based; design: scale not given: the % may be the effect or the level left
Method in brief: (§4)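 HEK293 cells stably expressing hD2L or hD5 were loaded with Oregon Green 488 BAPTA-1/AM for 45 min at 37 °C and resuspended in Krebs-Hepes buffer at pH 7.4. Cells were preincubated with compound for 30 min at 37 °C, then given standard agonist at 1 µM final (quinpirole for D2, SKF 38393 for D5). Fluorescence (ex 485, em 520 nm) was read for 30 s; the value is % change of the agonist-induced signal.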

D(1B) dopamine receptor [8] = biological target: T1, D(1B) dopamine receptor; test: Antagonist activity at human Dopamine D5 receptor in HEK293 cells assessed as change in SKF 38393-induced intracellular calcium response; assay type: functional, cell-based; method in brief: as §2
D(2) dopamine receptor [9] = biological target: T2, D(2) dopamine receptor; test: Antagonist activity at human Dopamine receptor D2 isoform long expressed in HEK293 cells assessed as change in quinpirole-induced intracellular calcium response at 10 uM; assay type: functional, cell-based; design: scale not given: the % may be the effect or the level left; method in brief: as §4
D(3) dopamine receptor = D(3) dopamine receptor (Homo sapiens, UniProt P35462); test: Displacement of [3H]spiperone from human Dopamine D3 receptor expressed in CHO cells; assay type: cell-based
D(2) dopamine receptor [10] = biological target: T2, D(2) dopamine receptor; test: Displacement of [3H]spiperone from human Dopamine receptor D2 isoform long expressed in HEK293 cells at 10 uM; assay type: cell-based; method in brief: as §3
Homo sapiens [11] = organism: Homo sapiens; test: Selectivity for human dopamine D4.4 receptor over human dopamine receptor D2 isoform long
Homo sapiens [12] = organism: Homo sapiens; test: Selectivity for human dopamine D4.4 receptor over human dopamine D5 receptor
Homo sapiens [13] = organism: Homo sapiens; test: Selectivity for human dopamine D4.4 receptor over human dopamine D3 receptor

T1 sequence (P21918 whole entry): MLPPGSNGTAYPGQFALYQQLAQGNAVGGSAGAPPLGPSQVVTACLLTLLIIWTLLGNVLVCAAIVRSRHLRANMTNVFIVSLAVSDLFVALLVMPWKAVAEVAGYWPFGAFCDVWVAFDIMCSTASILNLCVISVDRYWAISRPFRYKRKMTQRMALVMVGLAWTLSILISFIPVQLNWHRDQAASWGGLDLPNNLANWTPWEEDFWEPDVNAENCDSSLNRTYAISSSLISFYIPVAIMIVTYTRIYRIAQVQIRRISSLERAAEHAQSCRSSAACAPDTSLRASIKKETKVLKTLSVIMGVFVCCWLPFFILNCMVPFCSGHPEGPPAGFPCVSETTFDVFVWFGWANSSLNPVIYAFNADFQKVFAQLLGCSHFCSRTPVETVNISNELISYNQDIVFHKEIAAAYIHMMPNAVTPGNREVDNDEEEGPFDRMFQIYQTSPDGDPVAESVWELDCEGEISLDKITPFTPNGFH
Sequence of D(3) dopamine receptor (P35462 whole entry, canonical isoform): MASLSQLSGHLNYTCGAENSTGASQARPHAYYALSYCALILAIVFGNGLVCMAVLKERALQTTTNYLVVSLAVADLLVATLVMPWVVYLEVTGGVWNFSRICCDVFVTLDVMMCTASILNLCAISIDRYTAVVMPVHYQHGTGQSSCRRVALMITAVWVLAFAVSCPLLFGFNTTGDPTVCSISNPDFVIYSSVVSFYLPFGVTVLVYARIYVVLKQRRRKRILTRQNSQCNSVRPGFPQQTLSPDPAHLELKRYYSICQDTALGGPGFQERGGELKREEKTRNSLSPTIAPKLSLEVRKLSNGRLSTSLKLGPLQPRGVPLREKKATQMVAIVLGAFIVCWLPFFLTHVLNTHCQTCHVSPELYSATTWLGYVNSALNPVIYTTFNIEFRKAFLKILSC
T2 sequence (P14416 whole entry, canonical isoform): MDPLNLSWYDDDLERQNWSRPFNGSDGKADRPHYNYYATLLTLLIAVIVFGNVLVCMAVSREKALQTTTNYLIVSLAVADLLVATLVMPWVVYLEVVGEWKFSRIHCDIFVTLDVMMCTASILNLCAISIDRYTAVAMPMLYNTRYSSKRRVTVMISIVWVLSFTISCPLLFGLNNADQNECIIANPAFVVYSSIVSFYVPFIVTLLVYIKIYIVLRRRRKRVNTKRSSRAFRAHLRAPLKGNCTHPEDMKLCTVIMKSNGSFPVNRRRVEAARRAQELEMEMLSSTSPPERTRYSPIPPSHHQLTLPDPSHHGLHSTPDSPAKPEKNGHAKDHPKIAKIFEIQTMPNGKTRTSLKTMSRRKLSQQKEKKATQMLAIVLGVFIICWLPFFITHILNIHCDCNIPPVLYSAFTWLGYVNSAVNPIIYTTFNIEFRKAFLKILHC

| Compound | pKi (D(1B) dopamine receptor [1]) | pKi (D(2) dopamine receptor [2]) | pKi (D(2) dopamine receptor [5]) | Activity (D(1B) dopamine receptor [6]) [%] | Activity (D(1B) dopamine receptor [7]) [%] | Activity (D(1B) dopamine receptor [8]) | Activity (D(2) dopamine receptor [9]) [%] | pKi (D(3) dopamine receptor) | Activity (D(2) dopamine receptor [10]) [%] | Selectivity ratio (Homo sapiens [11]) | Selectivity ratio (Homo sapiens [12]) | Selectivity ratio (Homo sapiens [13]) | Ki (D(1B) dopamine receptor [8]) | pKi [3] | Activity [4] [%] |
| --- | --- | --- | --- | --- | --- | --- | --- | --- | --- | --- | --- | --- | --- | --- | --- |
| O=C1Cc2ccccc2N1CCCCN1CCN(c2ccc(Cl)cc2)CC1 | 6.69 | 5.76 | 6.43 | 93 | 8 | inactive | -28 | 5.92 | 106 | > 43000 | > 5000 | > 30000 |  | 10.40 | 101 |
| O=C1Cc2ccccc2N1CCCCN1CCN(c2cccc(C(F)(F)F)c2)CC1 | 6.72 | 6.49 | 6.38 | 93 | 26 | inactive | -55 | 6.61 | 105 |  |  |  |  | 7.55 | 96 |
| O=C1c2ccccc2CN1CCCCN1CCN(c2ccc(Cl)cc2)CC1 | 7.47 | 6.12 | < 5.00 | 100 | 21 | inactive | -7 | 6.18 | 105 |  |  |  |  | 6.85 | 91 |
| COc1ccccc1N1CCN(CCCCn2cnc3ccccc3c2=O)CC1 |  | 6.74 | 8.92 |  |  |  | -58 |  | 105 |  |  |  |  |  |  |
| O=C1c2ccccc2CN1CCCCN1CCN(c2cccc(C(F)(F)F)c2)CC1 | 7.09 | 6.41 | 7.59 | 99 | 41 | inactive | -53 | 7.85 | 106 |  |  |  |  | 6.43 | 95 |

Molecules with a higher pKi (D(2) dopamine receptor [2]), results first:

| pKi (D(1B) dopamine receptor [1]) | pKi (D(2) dopamine receptor [2]) | pKi (D(2) dopamine receptor [5]) | Activity (D(1B) dopamine receptor [6]) [%] | Activity (D(1B) dopamine receptor [7]) [%] | Activity (D(1B) dopamine receptor [8]) | Activity (D(2) dopamine receptor [9]) [%] | pKi (D(3) dopamine receptor) | Activity (D(2) dopamine receptor [10]) [%] | Selectivity ratio (Homo sapiens [11]) | Selectivity ratio (Homo sapiens [12]) | Selectivity ratio (Homo sapiens [13]) | Ki (D(1B) dopamine receptor [8]) | Compound | pKi [3] | Activity [4] [%] |
| --- | --- | --- | --- | --- | --- | --- | --- | --- | --- | --- | --- | --- | --- | --- | --- |
| 6.64 | 6.75 | < 5.00 | 87 | 4 | inactive | -24 | 6.54 | 99 |  |  |  |  | O=C1c2ccccc2S(=O)(=O)N1CCCCN1CCN(c2ccc(Cl)cc2)CC1 | 7.44 | 101 |
| 6.29 | 6.85 | < 5.00 | 76 | 5 |  | -44 | 5.75 | 100 |  |  |  | Not Active | O=c1c2ccccc2ncn1CCCCN1CCN(c2ccc(Cl)cc2)CC1 | 6.80 | 102 |
| 5.76 | 6.95 | < 5.00 | 89 | 8 | inactive | -44 | 6.97 | 100 |  |  |  |  | O=C1c2ccccc2S(=O)(=O)N1CCCCN1CCN(c2cccc(C(F)(F)F)c2)CC1 | < 5.00 | 54 |
| 5.77 | 7.14 | < 5.00 | 76 | 9 | inactive | -38 | 6.99 | 107 |  |  |  |  | O=c1c2ccccc2ncn1CCCCN1CCN(c2cccc(C(F)(F)F)c2)CC1 | 6.73 | 98 |
